Source: ChEMBL document CHEMBL1955829, “Synthesis and biological evaluation of 4β-sulphonamido and 4β-[(4'-sulphonamido)benzamide]podophyllotoxins as DNA topoisomerase-IIα and apoptosis inducing agents” (2012)
Active and inactive are the calls of the source. The calls are words filed in the database; no cut-off is given here.

What was measured:
[1] = test system: KB; experiment: Growth inhibition of human KB cells after 48 hrs by sulforhodamine B assay; type: functional
Summary of the method: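 Cells grown in DMEM with 10% FBS and 2 mM L-glutamine, plated at densities set by doubling time, and held 24 h before dosing. Exposure was 48 h to 0.1, 1, 10 and 100 µM in triplicate wells. Cells fixed with cold TCA (final 10%) 60 min at 4 °C and stained with 0.4% SRB 20 min. Bound dye eluted in 10 mM Tris base and read at 540 nm (690 nm reference). GI50 is the concentration giving 50% reduction in net protein gain versus control; values are the mean of three determinations.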

[2] = biological target: DNA topoisomerase 2-beta (Homo sapiens) (UniProt Q02880); experiment: Inhibition of topoisomerase 2beta in human in COLO205 cells assessed as induction of double-strand DNA breaks at 4 uM after 24 hrs by gamma-H2AX staining-based Western blotting analysis; type: cell-based; settings: COLO 205
Chain of DNA topoisomerase 2-beta (Homo sapiens) (Q02880 whole entry): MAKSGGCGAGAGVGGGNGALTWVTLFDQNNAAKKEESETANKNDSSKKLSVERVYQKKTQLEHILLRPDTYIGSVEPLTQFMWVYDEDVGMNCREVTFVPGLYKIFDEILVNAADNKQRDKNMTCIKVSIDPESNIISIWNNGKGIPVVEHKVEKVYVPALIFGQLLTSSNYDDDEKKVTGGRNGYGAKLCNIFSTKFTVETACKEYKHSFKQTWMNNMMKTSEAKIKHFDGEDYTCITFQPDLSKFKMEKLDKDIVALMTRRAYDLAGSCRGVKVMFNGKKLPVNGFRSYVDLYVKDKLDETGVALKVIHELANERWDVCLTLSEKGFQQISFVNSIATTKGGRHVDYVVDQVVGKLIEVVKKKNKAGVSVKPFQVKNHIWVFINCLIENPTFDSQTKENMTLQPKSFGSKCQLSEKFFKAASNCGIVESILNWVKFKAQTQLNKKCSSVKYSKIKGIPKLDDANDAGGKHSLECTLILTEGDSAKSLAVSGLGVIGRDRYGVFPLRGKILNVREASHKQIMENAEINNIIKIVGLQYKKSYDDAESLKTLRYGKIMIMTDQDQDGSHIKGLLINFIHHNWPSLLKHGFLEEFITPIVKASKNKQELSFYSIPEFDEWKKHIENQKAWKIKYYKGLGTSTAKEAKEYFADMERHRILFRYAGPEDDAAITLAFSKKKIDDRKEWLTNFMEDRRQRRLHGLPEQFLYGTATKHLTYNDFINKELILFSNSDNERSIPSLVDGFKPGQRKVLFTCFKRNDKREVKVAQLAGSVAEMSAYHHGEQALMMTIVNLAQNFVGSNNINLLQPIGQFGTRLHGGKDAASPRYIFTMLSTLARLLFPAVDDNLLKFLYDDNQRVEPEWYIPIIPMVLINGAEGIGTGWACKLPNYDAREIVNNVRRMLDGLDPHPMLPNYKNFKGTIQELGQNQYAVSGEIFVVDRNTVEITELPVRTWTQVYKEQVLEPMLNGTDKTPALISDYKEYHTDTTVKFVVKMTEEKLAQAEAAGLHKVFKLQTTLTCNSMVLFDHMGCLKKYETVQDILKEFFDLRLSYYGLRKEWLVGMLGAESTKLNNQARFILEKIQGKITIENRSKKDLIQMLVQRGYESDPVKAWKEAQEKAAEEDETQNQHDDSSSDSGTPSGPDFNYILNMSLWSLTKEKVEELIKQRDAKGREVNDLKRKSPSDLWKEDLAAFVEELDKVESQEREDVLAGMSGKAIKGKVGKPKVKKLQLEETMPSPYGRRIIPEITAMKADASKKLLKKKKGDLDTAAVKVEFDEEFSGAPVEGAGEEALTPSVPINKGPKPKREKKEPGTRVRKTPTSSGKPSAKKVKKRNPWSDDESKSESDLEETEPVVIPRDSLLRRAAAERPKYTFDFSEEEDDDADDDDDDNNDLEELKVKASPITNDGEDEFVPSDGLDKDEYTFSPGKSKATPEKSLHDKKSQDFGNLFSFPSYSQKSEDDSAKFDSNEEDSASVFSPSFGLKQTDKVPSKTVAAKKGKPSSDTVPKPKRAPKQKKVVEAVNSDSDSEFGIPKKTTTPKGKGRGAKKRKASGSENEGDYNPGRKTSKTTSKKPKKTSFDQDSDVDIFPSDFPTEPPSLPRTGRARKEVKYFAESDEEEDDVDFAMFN
Summary of the method: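 Colo-205 cells treated 24 h at 4 µM. Double-strand breaks detected with anti-phospho-Ser139 H2AX antibody, both by immunofluorescence staining and by Western blot, with β-actin as loading control.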

[3] = test system: COLO 205; experiment: Down regulation of topoisomerase 2beta in human COLO205 cells at 4 uM after 24 hrs by Western blotting analysis; type: functional, cell-based
Summary of the method: (§1)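 Colo-205 cells treated 24 h at 4 µM and lysed in ice-cold RIPA with protease inhibitors and NaF. Protein measured by Bradford; 50 µg per lane run on 12% SDS-PAGE and transferred to PVDF. Membrane blocked 2 h, primary antibody (topo-IIα/β, p21, p16, pro-caspase-3, NF-kB p65) overnight at 4 °C, HRP secondary 1:2000 for 1 h, chemiluminescence detection; β-actin as loading control. Reduced procaspase-3 taken as caspase-3 activation.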

[4] = test system: COLO 205; experiment: Induction of apoptosis in human COLO205 cells assessed as down regulation of Bcl-2 at 4 uM after 24 hrs by ELISA; type: functional, cell-based
Summary of the method: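 Colo-205 cells treated 24 h at 4 µM, with etoposide and camptothecin as controls. Lysates added to Bcl2-antibody-coated wells, followed by a biotin-conjugated anti-human Bcl2 monoclonal antibody, in a Bcl2 ELISA.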

[5] = test system: COLO 205; experiment: Cytotoxicity against human COLO205 cells at 4 uM after 24 hrs by MTT assay; type: functional, cell-based
Summary of the method: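 Colo-205 cells plated at 10,000 per well, left overnight, then exposed 24 h at 2, 4 or 8 µM. MTT added for 2 h at 37 °C, formazan dissolved in extraction buffer, and optical density read at 570 nm against untreated cells.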

[6] = biological target: DNA topoisomerase 2-beta (Mus musculus) (UniProt Q64511); experiment: Inhibition of topoisomerase 2beta in mouse embryonic fibroblasts after 1.5 hrs by comet assay; settings: concentration not given here
Chain of DNA topoisomerase 2-beta (Mus musculus) (Q64511 whole entry): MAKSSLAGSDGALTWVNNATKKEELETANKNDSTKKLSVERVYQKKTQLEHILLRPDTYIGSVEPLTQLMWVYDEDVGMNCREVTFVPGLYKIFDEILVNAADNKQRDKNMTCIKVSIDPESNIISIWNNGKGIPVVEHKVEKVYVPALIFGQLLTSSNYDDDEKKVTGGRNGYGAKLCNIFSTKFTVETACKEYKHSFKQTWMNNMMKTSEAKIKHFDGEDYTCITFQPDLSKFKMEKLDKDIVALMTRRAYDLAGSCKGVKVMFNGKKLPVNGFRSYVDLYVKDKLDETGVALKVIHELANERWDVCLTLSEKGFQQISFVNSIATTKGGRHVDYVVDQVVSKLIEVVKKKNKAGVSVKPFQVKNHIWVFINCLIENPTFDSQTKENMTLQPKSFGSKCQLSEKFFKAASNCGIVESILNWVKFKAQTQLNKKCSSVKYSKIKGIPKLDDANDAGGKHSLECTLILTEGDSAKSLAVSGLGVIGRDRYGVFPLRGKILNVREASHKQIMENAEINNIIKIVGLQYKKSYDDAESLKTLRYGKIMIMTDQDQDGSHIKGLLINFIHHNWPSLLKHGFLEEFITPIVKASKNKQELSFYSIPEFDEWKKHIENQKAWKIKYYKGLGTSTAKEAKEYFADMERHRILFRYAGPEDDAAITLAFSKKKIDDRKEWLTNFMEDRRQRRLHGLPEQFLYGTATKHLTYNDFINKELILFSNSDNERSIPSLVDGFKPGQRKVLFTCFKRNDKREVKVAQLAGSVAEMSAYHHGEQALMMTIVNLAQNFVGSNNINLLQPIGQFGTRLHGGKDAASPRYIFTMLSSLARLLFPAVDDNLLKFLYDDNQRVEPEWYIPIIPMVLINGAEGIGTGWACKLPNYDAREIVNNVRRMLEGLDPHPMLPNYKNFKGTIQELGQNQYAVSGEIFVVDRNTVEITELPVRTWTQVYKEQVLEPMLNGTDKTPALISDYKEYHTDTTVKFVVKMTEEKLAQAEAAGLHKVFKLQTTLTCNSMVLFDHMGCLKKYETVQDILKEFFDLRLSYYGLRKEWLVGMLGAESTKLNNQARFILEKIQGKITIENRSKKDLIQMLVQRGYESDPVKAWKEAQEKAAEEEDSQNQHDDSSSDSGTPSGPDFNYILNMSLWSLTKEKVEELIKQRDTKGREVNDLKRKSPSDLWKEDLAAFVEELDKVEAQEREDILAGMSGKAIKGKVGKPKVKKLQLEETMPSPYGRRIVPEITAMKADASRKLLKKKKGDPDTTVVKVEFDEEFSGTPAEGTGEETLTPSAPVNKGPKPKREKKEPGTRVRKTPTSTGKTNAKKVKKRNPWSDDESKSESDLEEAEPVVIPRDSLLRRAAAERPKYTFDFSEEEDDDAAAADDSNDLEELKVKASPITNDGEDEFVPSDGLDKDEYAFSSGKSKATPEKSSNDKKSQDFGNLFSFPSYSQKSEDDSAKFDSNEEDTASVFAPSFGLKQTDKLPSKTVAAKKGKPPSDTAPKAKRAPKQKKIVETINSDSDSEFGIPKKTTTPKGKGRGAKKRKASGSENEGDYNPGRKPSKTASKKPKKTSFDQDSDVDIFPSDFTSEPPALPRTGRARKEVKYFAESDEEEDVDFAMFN

[7] = test system: COLO 205; experiment: Cell cycle arrest in human COLO205 cells assessed as accumulation at G2/M phase at 4 uM after 24 hrs by FACS analysis in presence of HDAC inhibitor, trichostatin A (reference value: 17.41%); type: functional
Summary of the method: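 Colo-205 cells seeded at […] per 60 mm dish and treated 24 h at 4 µM; TSA arm used TSA at 4 µM for 12 h. Cells trypsinised, fixed in ice-cold 70% ethanol 30 min at 4 °C, RNase 1 mg/mL 30 min at 37 °C, then propidium iodide/citrate/Triton stain. DNA content of 20,000 events read by flow cytometry; phase percentages from histograms.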

[8] = biological target: T1, Serine/threonine-protein kinase Chk1 (Homo sapiens) (UniProt O14757); experiment: Increase in Chk1 phosphorylation at Ser345 in human COLO205 cells after 24 hrs; type: cell-based; settings: COLO 205
T1 sequence (whole entry): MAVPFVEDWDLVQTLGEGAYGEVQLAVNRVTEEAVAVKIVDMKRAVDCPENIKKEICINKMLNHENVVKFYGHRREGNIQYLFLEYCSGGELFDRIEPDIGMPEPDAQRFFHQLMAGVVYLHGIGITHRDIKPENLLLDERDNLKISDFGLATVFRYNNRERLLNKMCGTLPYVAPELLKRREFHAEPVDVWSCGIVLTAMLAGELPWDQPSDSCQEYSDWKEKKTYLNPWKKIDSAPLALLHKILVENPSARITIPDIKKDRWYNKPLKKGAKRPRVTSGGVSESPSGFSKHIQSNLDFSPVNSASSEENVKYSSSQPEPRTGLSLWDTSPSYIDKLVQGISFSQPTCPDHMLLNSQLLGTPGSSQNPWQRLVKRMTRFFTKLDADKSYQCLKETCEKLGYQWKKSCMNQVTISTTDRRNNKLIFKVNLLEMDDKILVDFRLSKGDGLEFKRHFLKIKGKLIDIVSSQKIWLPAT
Summary of the method: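 Colo-205 cells on coverslips treated 24 h at 4 µM. Fixed in 4% paraformaldehyde, permeabilised with 0.2% Triton X-100, held in methanol overnight at 4 °C, and blocked with 1% BSA. Stained with anti-phospho-ATM (S1981) or anti-phospho-Chk1 (1:100) for 2 h at room temperature, then FITC anti-rabbit secondary for 1 h; DAPI/PI counterstain and confocal imaging.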

[9] = test system: COLO 205; experiment: Down regulation of topoisomerase 2alpha in human COLO205 cells at 4 uM after 24 hrs by Western blotting analysis; type: functional, cell-based; summary of the method: as §1

Compound | GI50 [1] [nM] | inhibition [2] | Activity [3] | Activity [4] | Activity [5] | inhibition [6] [%] | Activity [7] [%] | Activity [8] | Activity [9]
COc1cc([C@@H]2c3cc4c(cc3[C@@H](O[C@@H]3O[C@@H]5CO[C@@H](C)O[C@H]5[C@H](O)[C@H]3O)[C@H]3COC(=O)[C@H]23)OCO4)cc(OC)c1O [ETOPOSIDE] | 310 | Active | Active | Active | Active | 100 | 13.28 | Active | 
COC(=O)c1sccc1S(=O)(=O)N[C@@H]1c2cc3c(cc2[C@@H](c2cc(OC)c(OC)c(OC)c2)[C@H]2C(=O)OC[C@@H]21)OCO3 | 40 | 50% |  | Active | Active |  | 15.7 | Active | Active
